Only some compounds are listed: those with a hit (about 2.4% of all), similar ones and a draw of the others.
NadD block – blocks S. aureus nicotinate mononucleotide adenylyltransferase; inhibition, % at 20 µM; purified NadD enzyme, colorimetric absorbance read-out; hit rate 0.78% among 360,000; in the data active = inhibition above about 26%
STEP block – STEP (human) phosphatase inhibition; hit rate 0.25% among 360,000; P54829; recombinant STEP, OMFP fluorogenic substrate, fluorescence; inhibition, % at 20 µM;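 active = inhibition at 20 µM, scaled per plate between control wells, above about 37%, limit read from the data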;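 also: 0% = DMSO with enzyme and substrate and 100% = substrate only without enzyme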
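Test system: STEP tyrosine phosphatase / Reagent: OMFP at 25 µM / Doses: 20 µM, 1% DMSO / Read-out: percent inhibition scaled to no-enzyme and uninhibited-enzyme controls, plate-pattern corrected / Detection: FITC-channel fluorescence of OMFP product / Medium: Bis-Tris buffer pH 6.0, 2.5 mM DTT, 0.005% Tween 20 / Schedule: 20 min at room temperature, dark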
Scp1 inh – inhibitors of human Scp-1 phosphatase; Q9GZU7; Recombinant Scp1, phosphopeptide, malachite green phosphate absorbance; inhibition, % at 20 µM; hit rate 0.88% among 340,000; AID 493091;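 active = inhibition above about 50% at 20 µM, limit read from the data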;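 also: plate controls were DMSO wells with enzyme for no effect and wells lacking enzyme for full effect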
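Assay system: SCP-1 catalytic fragment, aa 76-261 | Buffer or medium: Tris acetate buffer pH 5.5 with MgCl2 and Tween-20 | Compound: One concentration, 20 µM, with 1.0% DMSO | Also added: Phospho 17-mer peptide substrate | Signal: Absorbance at 630 nm | Incubation: 45 min enzyme reaction at room temperature | Measure: % inhibition of SCP-1 phosphate liberation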
SUMO1-SIM PPI – modulators of human SUMO1-mediated protein-protein interactions. P63165. SUMO1 binding to a labelled peptide, TR-FRET, 1 h. inhibition, % at 20 µM. hit rate 0.33% among 360,000. AID 602429; in the data active = inhibition above about 37%
DNMT1 block – DNMT1 (human) enzyme inhibition; DNMT1 molecular beacon, Hinp1I cleavage, fluorescence; hit rate 0.83% among 360,000; P26358; inhibition (reported as % activation of signal), % at 10 µM; in the data active = inhibition above about 50%
Target sequence (P26358 504-1616 limits assumed): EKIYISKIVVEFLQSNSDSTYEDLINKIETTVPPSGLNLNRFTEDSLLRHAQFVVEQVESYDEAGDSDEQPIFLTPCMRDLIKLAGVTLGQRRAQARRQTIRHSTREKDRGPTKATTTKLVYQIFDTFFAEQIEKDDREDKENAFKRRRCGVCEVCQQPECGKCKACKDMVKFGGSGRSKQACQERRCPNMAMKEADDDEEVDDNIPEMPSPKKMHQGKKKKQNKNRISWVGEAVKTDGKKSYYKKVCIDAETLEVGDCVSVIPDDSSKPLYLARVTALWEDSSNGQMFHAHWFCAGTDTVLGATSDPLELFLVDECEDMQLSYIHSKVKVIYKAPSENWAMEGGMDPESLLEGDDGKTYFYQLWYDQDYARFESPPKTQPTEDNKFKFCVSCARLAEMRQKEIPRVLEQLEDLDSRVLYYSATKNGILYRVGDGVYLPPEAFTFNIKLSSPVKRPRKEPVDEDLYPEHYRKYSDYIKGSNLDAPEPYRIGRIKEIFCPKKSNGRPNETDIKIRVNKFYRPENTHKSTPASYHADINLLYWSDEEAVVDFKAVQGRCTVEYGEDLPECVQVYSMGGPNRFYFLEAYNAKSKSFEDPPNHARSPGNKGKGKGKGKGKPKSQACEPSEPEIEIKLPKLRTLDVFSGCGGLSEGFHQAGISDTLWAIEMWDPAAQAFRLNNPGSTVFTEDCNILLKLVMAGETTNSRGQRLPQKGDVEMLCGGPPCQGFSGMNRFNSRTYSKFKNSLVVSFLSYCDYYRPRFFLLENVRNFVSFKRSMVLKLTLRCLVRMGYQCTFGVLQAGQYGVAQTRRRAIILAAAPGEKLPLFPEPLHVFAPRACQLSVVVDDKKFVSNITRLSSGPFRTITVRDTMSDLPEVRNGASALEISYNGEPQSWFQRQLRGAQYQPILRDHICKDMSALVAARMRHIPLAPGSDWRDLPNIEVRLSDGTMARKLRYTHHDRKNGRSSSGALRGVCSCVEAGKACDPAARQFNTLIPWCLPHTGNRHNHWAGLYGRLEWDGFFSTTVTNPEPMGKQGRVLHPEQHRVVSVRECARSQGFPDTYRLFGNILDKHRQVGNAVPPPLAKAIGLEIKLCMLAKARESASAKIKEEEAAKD
LMPTP block – LMPTP (human) inhibition; recombinant LMPTP-A, OMFP fluorogenic substrate, fluorescence intensity; hit rate 0.22% among 360,000; inhibition, % at 20 µM;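 active = compounds that cut the enzyme signal by at least half of the control window in the single-dose screen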;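 also: plate controls were DMSO wells with enzyme plus substrate for no effect and substrate without enzyme for full effect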
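Assay system: LMPTP-A phosphatase enzyme | Input: 0.625 nM enzyme | Also added: Fluorogenic phosphatase substrate OMFP at 400 µM final | Compound dosing: One test concentration per compound, 20 µM, with 3% DMSO overall | Schedule: 50 min enzyme reaction at room temperature, protected from light | Signal: Fluorescence intensity | Benchmarks: no-enzyme and uninhibited controls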
Scp-1 conf – Scp-1 (human) inhibition, single-dose confirmed; shares compounds with Scp1 inh; recombinant SCP-1 catalytic domain, phosphate release, malachite green absorbance; inhibition, % at 20 µM; hit rate 61% among 2,500; AID 540281;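 also: plate controls were DMSO with enzyme for no effect and buffer wells lacking enzyme for full effect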
Scp-1 MG ctr – interferes with malachite green readout, flagging false Scp-1 hits; 2,500 tested, under 10 active; AID 540313; Colorimetric interference counterscreen, malachite green absorbance 630 nm; shares compounds with Scp1 inh; apparent inhibition (interference), % at 20 µM;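 also: compounds added after enzyme reaction finished so only phosphate colour detection is probed; plate controls were DMSO wells with completed Scp-1 reaction for no effect and substrate wells lacking enzyme for full effect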
An asterisk follows results filed as active; / = no result given.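 The calls were made as follows, unless noted: active = inhibition of at least 30% at 20 µM; inactive = the rest.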

SMILES | NadD block | STEP block | Scp1 inh | SUMO1-SIM PPI | DNMT1 block | LMPTP block | others
CC1=NN(c2ccc(Cl)c(C(=O)O)c2)C(=O)/C1=C\c1ccc(-c2ccc(C(=O)O)cc2)o1 | 0.6 | 20.7 | 81.2* | 13.5 | 27.9 | 1.2
Cc1cccc(NC(=O)CN2C(=O)N/C(=C\c3ccc(N4CCOCC4)cc3)C2=O)c1 | 11.8 | 3.5 | -7.4 | -8.8 | 44.3 | -1.1
C[C@H](CO)N1C[C@H](C)[C@@H](CN(C)C(=O)Nc2ccc(C(F)(F)F)cc2)Oc2ccc(NC(=O)C3CC3)cc2C1=O | -1.5 | 0.9 | 56.2* | 1.5 | 0.1 | 0.6 | Scp-1 conf=-2.5;Scp-1 MG ctr=-20.6
CCOC(=O)N1CCN(C(=O)CSc2ncnc3ccccc23)CC1 | -5.0 | -3.4 | 53.6* | -2.7 | 1.5 | -1.3 | Scp-1 conf=-26.6;Scp-1 MG ctr=-18.0
O=[N+]([O-])c1ccccc1/C=C/C=N/n1c(-c2ccco2)n[nH]c1=S | 6.7 | 6.2 | 4.5 | -18.0 | 2.2 | 0.3
CCCN1C(=O)c2cc(C(=O)NC3CCCCCC3)ccc2C1O (centres undefined) | -6.6 | -0.8 | 60.4* | -0.8 | 7.3 | -1.5 | Scp-1 conf=-12.6;Scp-1 MG ctr=-6.0
Cc1ccc(S(=O)(=O)N(CCCO)CC(O)CON=C2c3ccccc3-c3ccccc32)cc1 (centres undefined) | -12.5 | 3.2 | 61.1* | 5.8 | -34.7 | 4.0 | Scp-1 conf=15.8;Scp-1 MG ctr=-10.1
CN1CCN(c2ccc(Cl)cc2NC(=O)c2ccc(S(=O)(=O)N(C)C)cc2)CC1 | -7.2 | 0.0 | -2.2 | -2.5 | -3.1 | -0.5
O=C(NCC(=O)N(c1cccc(F)c1)C(C(=O)NC1CCCC1)c1ccco1)c1ccco1 (centres undefined) | 0.3 | 0.2 | -3.3 | -2.0 | -1.6 | -0.8
CC(=O)Nc1ccc(NC(=O)CSc2ccc(-c3ccc(-n4ccnc4)cc3)nn2)cc1 | -2.3 | 2.1 | -0.8 | 41.8* | -3.3 | 8.1
CC(C(=O)Nc1cc([N+](=O)[O-])ccc1Cl)N1CCN(c2ccc(O)cc2)CC1 (centres undefined) | 11.6 | -4.6 | 57.0* | -13.6 | 16.2 | 2.9 | Scp-1 conf=26.2;Scp-1 MG ctr=-4.3
CCc1n[nH]c(=S)n1/N=C/c1cc(Br)c(O)c(OC)c1 | -6.0 | -3.3 | 0.9 | 17.8 | 0.7 | -5.4
COc1ccc(OC)c(/C=N/NC(=O)CC2C(=O)NN=C2C)c1 (centres undefined) | -1.0 | -1.4 | -2.2 | -7.8 | 3.8 | -0.1 | Scp-1 conf=2.0;Scp-1 MG ctr=-6.2
COC(=O)c1nnn(-c2nonc2N)c1CSc1nnc(C)s1 | -8.5 | -2.1 | 50.9* | 0.0 | -2.0 | -1.1 | Scp-1 conf=5.4;Scp-1 MG ctr=-1.0
C/C(Cn1nc([N+](=O)[O-])cc1C)=N\NC(=O)c1ccc(C(C)(C)C)cc1 | 0.8 | 9.8 | 81.3* | -7.6 | -4.5 | -1.7 | Scp-1 conf=-20.6;Scp-1 MG ctr=-18.6
COc1ccc(-c2[nH]ncc2CN2CCN(C3CCCCC3)C(=O)C2)cc1F | 4.0 | 10.8 | -9.1 | 1.9 | 0.1 | -0.6
Cc1ccc(C(=O)NCc2ccco2)o1 | -4.0 | 11.7 | 26.1 | 0.6 | 16.5 | -0.8
Cc1c(C(=O)NCC(c2ccco2)N(C)C)oc2c(Cl)cccc12 (centres undefined) | -3.7 | -0.9 | -0.4 | -2.3 | -2.9 | -1.4
CCOC(=O)c1sc(NC(=O)CSc2nnnn2-c2ccc(C)cc2)c(C(=O)OCC)c1C | -0.8 | 1.1 | -5.6 | 3.1 | 0.3 | 0.6
CC1=NNC(=O)C1CCC(=O)N/N=C/c1ccc(Cl)cc1Cl (centres undefined) | -4.0 | 0.3 | -7.8 | -2.7 | -0.3 | -0.4
C[C@H](CO)N1C[C@H](C)[C@@H](CN(C)CC2CCCCC2)Oc2c(NS(=O)(=O)c3cn(C)cn3)cccc2C1=O | -1.8 | -2.0 | 59.4* | 16.4 | 2.4 | -1.8 | Scp-1 conf=7.5;Scp-1 MG ctr=-3.8
Cc1ccc(-c2csc(N/N=C/C=C/c3ccccc3)n2)cc1 | 15.0 | -1.6 | 9.0 | -7.7 | -13.3 | -0.1
CC1=NN(c2ccccc2)C(=O)C1N=Nc1cccc(O)c1 (centres undefined) | -5.3 | -0.2 | -2.4 | -23.5 | -9.1 | 5.1
O=C(O)c1cccc(-n2cccc2C=C2C(=O)c3ccccc3C2=O)c1 | 0.5 | 8.6 | 31.1 | 4.3 | 49.1 | 3.1
O=C(CC1S/C(=N/N=C2CCCCCC2)NC1=O)Nc1ccc(Br)cc1F (centres undefined) | -2.4 | -1.8 | -11.8 | 0.1 | -3.8 | 1.1
O=C(CSc1nc2[nH]ncc2c(=O)[nH]1)Nc1ccccc1C(F)(F)F | 1.7 | -3.0 | 50.8* | 0.8 | 0.0 | -0.4 | Scp-1 conf=-7.5;Scp-1 MG ctr=-7.9

Source: PubChem BioAssay (Sanford-Burnham Center for Chemical Genomics)
